Assay results as given in paper PMC11344153 (Scientific Reports, 2024).

How the values were obtained:
[1] = tested on: N-terminal peptide of GPIHBP1; assay: SPR binding to immobilized N-terminal peptide of GPIHBP1; set-up: species or system human; conditions: even at concentrations of 1 μM, 25 °C, 20 mM HEPES pH 7.4, 0.15 M NaCl
Summary of the method: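 Biacore SPR with 578 RU of biotinylated N-terminal GPIHBP1 peptide captured on the sensor (148.5 fmol/mm2). Analytes were tenfold-diluted pooled nonfasting human plasma, tenfold-diluted lipoprotein-deficient plasma (± 20, 40 or 80 nM purified bovine LPL) or isolated heparin-binding proteins (antithrombin III, protamine, FGF-2). Flow was 20 µl/min at 25 °C in 20 mM HEPES pH 7.4, 0.15 M NaCl.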

[2] = molecular target: T1, LPL (Bos taurus, UniProt P11151); type: binding, bovine; conditions: fluorescence anisotropy, 10 IU/ml heparin in phosphate buffer
T1 sequence (P11151 29-478): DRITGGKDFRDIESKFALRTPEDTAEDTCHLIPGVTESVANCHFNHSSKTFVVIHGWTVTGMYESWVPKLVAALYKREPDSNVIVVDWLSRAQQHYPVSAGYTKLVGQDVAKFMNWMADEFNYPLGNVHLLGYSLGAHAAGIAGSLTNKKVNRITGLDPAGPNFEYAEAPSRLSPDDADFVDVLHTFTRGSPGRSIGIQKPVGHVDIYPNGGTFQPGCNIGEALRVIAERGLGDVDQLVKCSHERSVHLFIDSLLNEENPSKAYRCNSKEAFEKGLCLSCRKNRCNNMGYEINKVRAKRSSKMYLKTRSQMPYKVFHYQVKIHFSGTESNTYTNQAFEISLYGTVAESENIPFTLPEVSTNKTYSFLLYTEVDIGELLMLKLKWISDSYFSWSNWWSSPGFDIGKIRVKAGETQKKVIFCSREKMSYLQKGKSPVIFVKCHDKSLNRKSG
Summary of the method: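 N-terminal GPIHBP1 peptide labeled at cysteine with DyLight 488 maleimide, 100 nM, mixed with increasing LPL concentrations in 20 mM phosphate, pH 7.4, 0.15 M NaCl plus 10 IU/ml heparin. Excitation 493 nm, emission 518 nm, with emission polarizer parallel and perpendicular to vertical excitation. Anisotropy change versus LPL concentration fitted to a 1:1 binding model for KD.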

binding to the immobilized N-terminal domain of GPIHBP1 [1] | effect on the interaction between LPL and the N-terminal domain of GPIHBP1 [2] | Substance
no binding |  | FGF-2: heparin binding protein, ICN Biomedicals
no binding |  | antithrombin III
 | completely blocked the interaction | heparin
no binding |  | protamine
